Assay results as given in ChEMBL document CHEMBL5385869, “Novel 4-aminoquinolines: Synthesis, inhibition of the Mycobacterium tuberculosis enoyl-acyl carrier protein reductase, antitubercular activity, SAR, and preclinical evaluation” (Eur J Med Chem, 2023).
Activity calls are given as the source filed them. The rule behind the calls is not given here.

Columns and labels:
[1] = Cytotoxicity against human HepG2 cells assessed as reduction in cell viability incubated for 72 hrs by MTT assay; assay type: toxicity, cell-based
Method in brief: (§1)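 Cells grown in DMEM with 10% FBS. HepG2 seeded at 4 × 10³ and Vero at 2 × 10³ cells/well, 24 h before dosing. Compounds at 1, 5 and 20 μM in 1% DMSO for 72 h at 37 °C, 5% CO2. MTT readout: 5 mg/mL reagent for 4 h, absorbance at 595 nm. Neutral red readout: 25 μg/mL dye for 3 h, then acid-ethanol desorb. Viability is expressed relative to 1% DMSO controls.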

Acinetobacter baumannii = experiment: Antibacterial activity against multidrug-resistant Acinetobacter baumannii clinical isolates assessed as inhibition of bacterial growth at 20 uM by broth microdilution method; assay type: functional, organism-based
Method in brief: (§2)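 Broth microdilution in triplicate against a small bacterial panel, with compounds tested at 20 μM for growth inhibition.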

[2] = Chemical stability in 0.1 M NH4HCO3 solution at pH 9.1 assessed as reduction in parent compound at 1 to 10 uM measured after 24 hrs by HPLC-EM/MS analysis; assay type: physicochemical; details: dose 1-10 µM, read-out: Drug degradation
Method in brief: (§3)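 Compounds at 1–10 μM incubated 24 h at 37 °C in three media: pH 1.2 (0.1 M HCl), pH 7.4 (PBS) and pH 9.1 (0.1 M NH4HCO3). Remaining parent compound quantified afterward.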

[3] = target: T1, Enoyl-[acyl-carrier-protein] reductase [NADH] (Mycobacterium tuberculosis) (UniProt P9WGR1); experiment: Binding affinity to Mycobacterium tuberculosis InhA assessed as change in entropy at 250 uM in presence of NADH by fluorescence spectroscopy
T1 sequence (whole entry): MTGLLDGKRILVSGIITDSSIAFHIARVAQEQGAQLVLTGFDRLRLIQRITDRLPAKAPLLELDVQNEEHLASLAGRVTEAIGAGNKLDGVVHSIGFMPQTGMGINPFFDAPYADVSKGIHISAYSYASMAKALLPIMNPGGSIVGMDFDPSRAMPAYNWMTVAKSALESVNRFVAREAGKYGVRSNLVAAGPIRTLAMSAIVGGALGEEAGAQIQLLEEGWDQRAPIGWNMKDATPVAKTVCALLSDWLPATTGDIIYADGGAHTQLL

[4] = Metabolic stability in rat liver microsomes assessed as half life at 2 uM measured upto 30 mins by HPLC/MS/MS analysis; assay type: ADME, Microsome
Method in brief: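 Compounds at 2 μM incubated at 37 °C with 1 mg/mL rat liver microsomes containing NADPH. Parent compound consumption followed over time.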

[5] = Cytotoxicity against African green monkey Vero cells assessed as reduction in cell viability incubated for 72 hrs by MTT assay; assay type: toxicity, cell-based; details: chlorocebus sabaeus; method in brief: as §1
[6] = target: T2, Enoyl-[acyl-carrier-protein] reductase [NADH] (Mycobacterium tuberculosis, UniProt P9WGR1); experiment: Noncompetitive inhibition of Mycobacterium tuberculosis InhA using DD-CoA as substrate assessed as inhibition constant for enzyme-inhibitor binary complex in presence of varying concentrations of NADH by double reciprocal plot analysis
T2 sequence (P9WGR1 whole entry): T1 sequence (whole entry)

[7] = Cytotoxicity against human HepG2 cells assessed as reduction in cell viability incubated for 72 hrs by neutral red uptake assay; assay type: toxicity, cell-based; method in brief: as §1
[8] = Chemical stability in PBS at pH 7.4 assessed as parent compound remaining at 1 to 10 uM measured after 24 hrs by HPLC-EM/MS analysis; assay type: physicochemical; details: dose 1-10 µM, read-out: Stability; method in brief: as §3
Staphylococcus aureus = experiment: Antibacterial activity against Staphylococcus aureus ATCC 25923 assessed as inhibition of bacterial growth at 20 uM by broth microdilution method; assay type: functional, organism-based; method in brief: as §2
[9] = Selectivity index, ratio of CC50 for human HepG2 cells by neutral red uptake assay to MIC for pan-sensitive Mycobacterium tuberculosis H37Rv ATCC 27294; assay type: toxicity; details: read-out: Selectivity Index
Escherichia coli = experiment: Antibacterial activity against Escherichia coli ATCC 25922 assessed as inhibition of bacterial growth at 20 uM by broth microdilution method; assay type: functional, organism-based; method in brief: as §2
[10] = Selectivity index, ratio of CC50 for African green monkey Vero cells by MTT assay to MIC for pan-sensitive Mycobacterium tuberculosis H37Rv ATCC 27294; assay type: toxicity, cell-based; details: read-out: Selectivity Index
[11] = test system: Mycobacterium tuberculosis; experiment: Antibacterial activity against Mycobacterium tuberculosis H37Rv ATCC 27294 infected in mouse RAW264.7 cells assessed as reduction in colony forming units at 5 uM measured after 5 days (reference value: 4.19 +/- 0.41); assay type: functional; details: time 5 day
[12] = Chemical stability in 0.1 M HCl solution at pH 1.2 assessed as parent compound remaining at 1 to 10 uM measured after 24 hrs by HPLC-EM/MS analysis; assay type: physicochemical; details: dose 1-10 µM, read-out: Stability; method in brief: as §3
[13] = Selectivity index, ratio of CC50 for human HepG2 cells by MTT assay to MIC for pan-sensitive Mycobacterium tuberculosis H37Rv ATCC 27294; assay type: toxicity; details: read-out: Selectivity Index
[14] = test system: Mycobacterium tuberculosis; experiment: Potency index, ratio of isoniazid MIC to test compound MIC for antibacterial activity against pan-sensitive Mycobacterium tuberculosis H37Rv ATCC 27294 measured after 7 days by resazurin dye based assay; assay type: functional; details: time 7 day
[15] = target: T1, Enoyl-[acyl-carrier-protein] reductase [NADH] (Mycobacterium tuberculosis); experiment: Time dependent inhibition of Mycobacterium tuberculosis InhA
[16] = Permeability of compound at 10 uM measured after 5 hrs by PAMPA assay; assay type: ADME; details: read-out: permeability
Method in brief: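 PAMPA: compounds at 10 μM in 2% DMSO added to a pH 7.4 donor phase, 5 h at room temperature. Receptor-side concentration (pH 7.4) measured to derive permeation rate. Alprenolol is the analytical control.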

[17] = Genotoxicity in human HepG2 cells assessed as induction of DNA damage at 1 to 5 uM incubated for 24 hrs by alkaline comet assay; assay type: toxicity, cell-based; details: hepg2, 24 h, dose 1-5 µM
Method in brief: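 Alkaline comet assay in HepG2 cells seeded at 8 × 10⁴ cells/well. Exposure to 1 or 5 μM for 24 h. Lysis 48 h, alkali unwinding (300 mM NaOH, pH >13) 20 min at 4 °C, electrophoresis 20 min at 25 V, silver staining.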

[18] = Solubility of compound in 0.1 M HCl solution at pH 1.2 at 1 mg incubated for 4 hrs under shaking conditions by liquid chromotography; assay type: physicochemical
Method in brief: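 1 mg of compound was added to 1 mL of PBS pH 7.4 or 0.1 M HCl, in triplicate. Suspensions were vortexed 1 min, shaken 4 h at 25 °C, then centrifuged 13000 rpm for 15 min at 25 °C. Supernatant was quantified by reverse-phase UHPLC (UV 260–280 nm) against a single-point calibration of compound in DMSO.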

[19] = target: T2, Enoyl-[acyl-carrier-protein] reductase [NADH]; experiment: Inhibition of Mycobacterium tuberculosis InhA-catalysed chemical reaction in presence of NADH measured for 1 min by UV/Visible spectrophotometry
Method in brief: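 Recombinant MtInhA reaction at 25 °C in 100 mM Pipes pH 7.0, started by adding 2.2 μM enzyme and followed for 1 min. Substrate is DD-CoA, made from 2-trans-dodecenoic acid and CoA.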

| Compound | CC50 at 72 h [1] | Activity (Acinetobacter baumannii) | degraded at 24 h, up to 10 µM [2] | deltaS [3] | half-life at 2 µM [4] | CC50 at 72 h [5] | Ki [6] | CC50 at 72 h [7] | remaining at 24 h, up to 10 µM [8] | Activity (Staphylococcus aureus) | selectivity ratio [9] | Activity (Escherichia coli) | selectivity ratio [10] | Activity [11] | remaining at 24 h, up to 10 µM [12] | selectivity ratio [13] | Ratio [14] | TDI [15] | Papp at 5 h, 10 µM [16] | Activity [17] | other results |
| --- | --- | --- | --- | --- | --- | --- | --- | --- | --- | --- | --- | --- | --- | --- | --- | --- | --- | --- | --- | --- | --- |
| Cc1cc(Nc2ccc(N3CCCCC3)cc2)c2cc(Cl)ccc2n1 | > 20 µM | inactive | > 75% | -49.8 cal/mol/K | 5.9 min | 19.2 µM | 0.43 µM | 16.4 µM | 100% | inactive | 18.2 | inactive | 21.3 | 2.39 log10CFU | 98.6% | > 22.2 | ~2.6 | inactive | 11.5 ×10⁻⁶ cm/s | Non-Toxic | solubility thermodynamic at 4 h [18]: > 2800 µM; IC50 [19]: 1.1 µM |
| Cc1cc(Nc2ccc(N3CCCCC3)cc2)c2cc(Br)ccc2n1 | > 20 µM | inactive | ~50% | -33.4 cal/mol/K | 22 min | > 20 µM | 0.14 µM | 18.3 µM | 100% | inactive | 45.7 | inactive | > 50 | 2.74 log10CFU | 94.6% | > 50 | ~5.8 | inactive | 3.16 ×10⁻⁶ cm/s | Non-Toxic | solubility thermodynamic at 4 h [18]: > 2500 µM; IC50 [19]: 0.23 µM |
